Test results as given in ChEMBL document CHEMBL2169837 (J Med Chem, 2012).
Activity calls are given as the source filed them. The rule behind the calls is not given here.

How the values were obtained:
Vasopressin V2 receptor [1] = target: T1, Vasopressin V2 receptor (Homo sapiens, UniProt P30518); test: Antagonist activity at human vasopressin V2 receptor expressed in CHO cells assessed as inhibition of AVP-induced cAMP accumulation after 30 mins by TR-FRET based HTRF assay; assay type: functional, cell-based
T1 sequence (P30518 whole entry): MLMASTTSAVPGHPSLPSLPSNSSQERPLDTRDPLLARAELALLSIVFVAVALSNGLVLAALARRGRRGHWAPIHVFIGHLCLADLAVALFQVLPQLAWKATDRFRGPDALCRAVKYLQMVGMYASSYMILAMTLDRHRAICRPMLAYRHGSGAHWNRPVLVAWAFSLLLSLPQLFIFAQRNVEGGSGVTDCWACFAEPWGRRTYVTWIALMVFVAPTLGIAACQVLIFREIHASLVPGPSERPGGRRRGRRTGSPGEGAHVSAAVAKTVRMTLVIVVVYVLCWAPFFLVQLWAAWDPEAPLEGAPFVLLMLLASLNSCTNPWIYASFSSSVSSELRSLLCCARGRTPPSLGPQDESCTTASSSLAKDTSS
In short: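 CHO cells stably expressing human V2R, 5 × 10^3 per well on polyornithine, used 24 h after seeding. Incubated 30 min at 37 °C with compound (10−12 to 10−5 M) plus phosphodiesterase inhibitor RO 201724 0.1 mM. Antagonist mode run with 1 nM AVP. Cells lysed and cAMP read by HTRF (TR-FRET). Kact/Kinact from three independent experiments in triplicate, mean ± SEM.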

Oxytocin receptor [2] = target: T2, Oxytocin receptor (Homo sapiens, UniProt P30559); test: Binding affinity to oxytocin receptor
T2 sequence (P30559 whole entry): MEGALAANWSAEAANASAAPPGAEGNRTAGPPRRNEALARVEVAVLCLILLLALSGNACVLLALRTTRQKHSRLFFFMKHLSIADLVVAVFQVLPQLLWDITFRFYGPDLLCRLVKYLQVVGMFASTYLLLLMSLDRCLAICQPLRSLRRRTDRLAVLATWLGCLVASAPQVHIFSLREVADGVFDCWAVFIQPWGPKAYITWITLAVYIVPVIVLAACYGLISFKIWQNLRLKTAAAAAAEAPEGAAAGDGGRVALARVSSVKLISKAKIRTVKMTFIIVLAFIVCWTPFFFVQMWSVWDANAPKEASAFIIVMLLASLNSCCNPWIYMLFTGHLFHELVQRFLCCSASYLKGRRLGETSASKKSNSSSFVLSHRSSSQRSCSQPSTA
In short: (§1)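 Membranes (5 μg protein) from CHO cells stably expressing human V2R, V1aR, V1bR or OTR. Incubated 30 min at 30 °C in 50 mM Tris-HCl pH 7.4, 5 mM MgCl2, 1 mg/mL BSA with [3H]-AVP (1−2 nM) and competitor from 100 pM to 100 μM. Nonspecific binding with 10 μM AVP. GF/C filtration; Ki by nonlinear least-squares regression. Triplicate, at least three membrane batches.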

[3] = Binding affinity to vasopressin V2 receptor in rabbit kidney membranes; assay type: cell membranes, Oryctolagus cuniculus, Membrane
Vasopressin V2 receptor [4] = target: T1, Vasopressin V2 receptor; test: Agonist activity at human vasopressin V2 receptor expressed in CHO cells assessed as cAMP accumulation after 30 mins by TR-FRET based HTRF assay; assay type: functional, cell-based
In short: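 CHO cells stably expressing human V2R, 5 × 10^3 per well on polyornithine, used 24 h after seeding. Cells lysed and cAMP read by HTRF (TR-FRET). Kact/Kinact from three independent experiments in triplicate, mean ± SEM.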

[5] = target: Vasopressin V2 receptor (Oryctolagus cuniculus); test: Binding affinity to vasopressin V2 receptor
Vasopressin V1a receptor [6] = target: T3, Vasopressin V1a receptor (Homo sapiens, UniProt P37288); test: Binding affinity to vasopressin V1a receptor; in short: as §1
Target sequence in this assay (P37288 whole entry): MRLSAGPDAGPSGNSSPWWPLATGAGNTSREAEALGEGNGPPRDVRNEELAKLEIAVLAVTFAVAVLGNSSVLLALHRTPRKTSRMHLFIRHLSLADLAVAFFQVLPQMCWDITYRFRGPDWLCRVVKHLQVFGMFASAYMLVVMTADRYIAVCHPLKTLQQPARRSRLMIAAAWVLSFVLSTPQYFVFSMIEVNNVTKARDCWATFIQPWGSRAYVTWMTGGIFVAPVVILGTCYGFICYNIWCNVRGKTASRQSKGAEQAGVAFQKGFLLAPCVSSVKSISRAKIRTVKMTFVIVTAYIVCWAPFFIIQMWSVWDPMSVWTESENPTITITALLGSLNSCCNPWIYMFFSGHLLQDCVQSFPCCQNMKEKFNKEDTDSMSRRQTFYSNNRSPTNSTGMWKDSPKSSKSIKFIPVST

Vasopressin V2 receptor [7] = target: T1, Vasopressin V2 receptor; test: Displacement of [3H]-AVP from human vasopressin V2 receptor expressed in CHO cells after 30 mins; assay type: cell-based
Vasopressin V2 receptor [8] = target: T1, Vasopressin V2 receptor; test: Binding affinity to SNAP-tagged vasopressin V2 receptor expressed in COS7 cells after 1 hr by FRET assay; assay type: cell-based; details: COS-7
In short: (§2)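 Cos7 cells expressing SNAP-V1a, SNAP-V2 or both, 50000 cells/well. Incubated overnight at 4 °C with one donor plus one acceptor fluorescent ligand, each near its Kd. Signal given as %ΔF from the 665/620 ratio (excitation 335 nm) against mock cells. Receptor expression measured by SNAP-Lumi4-Tb labeling (100 nM, 1 h, room temperature), read at 620 nm.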

Vasopressin V1b receptor = target: T4, Vasopressin V1b receptor (Homo sapiens, UniProt P47901); test: Displacement of [3H]-AVP from human vasopressin V1b receptor expressed in CHO cells after 30 mins; assay type: cell-based
T4 sequence (P47901 whole entry): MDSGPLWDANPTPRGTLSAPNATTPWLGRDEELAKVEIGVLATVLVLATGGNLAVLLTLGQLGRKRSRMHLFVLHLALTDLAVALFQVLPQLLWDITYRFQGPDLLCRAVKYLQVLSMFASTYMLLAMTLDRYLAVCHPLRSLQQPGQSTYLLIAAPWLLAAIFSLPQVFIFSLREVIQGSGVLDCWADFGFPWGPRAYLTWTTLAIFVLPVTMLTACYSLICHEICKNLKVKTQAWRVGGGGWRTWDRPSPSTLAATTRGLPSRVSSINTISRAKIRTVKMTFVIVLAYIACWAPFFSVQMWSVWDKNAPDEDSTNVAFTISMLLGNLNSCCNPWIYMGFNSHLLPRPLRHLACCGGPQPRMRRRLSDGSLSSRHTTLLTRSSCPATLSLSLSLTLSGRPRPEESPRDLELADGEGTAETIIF

Oxytocin receptor [9] = target: T2, Oxytocin receptor; test: Displacement of [3H]-AVP from human oxytocin receptor expressed in CHO cells after 30 mins; assay type: cell-based
Vasopressin V2 receptor [10] = target: T1, Vasopressin V2 receptor; test: Binding affinity to SNAP-tagged vasopressin V2 receptor expressed in HEK293 cells after 1 hr by TR-FRET assay; assay type: cell-based
In short: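 HEK 293T cells electroporated with SNAP-tag–V2R and grown 48 h. Receptor labeled 1 h at 37 °C with SNAP-Lumi4-Tb (100 nM) or SNAP-RED (300 nM), then washed. Rising fluorescent-ligand concentrations added and incubated overnight at 4 °C. TR-FRET read with excitation 340 nm, emission 620/665 nm. Nonspecific binding taken with 10 μM unlabeled ligand. Kd from saturation, three experiments in triplicate.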

[11] = target: T5, Vasopressin V1b receptor (Homo sapiens) (UniProt P47901); test: Displacement of [3H]-AVP from human vasopressin V1b receptor expressed in CHO cells at 10 uM after 30 mins; assay type: cell-based
T5 sequence (whole entry): T4 sequence (P47901 whole entry)
In short: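 Human OTR, V1aR or V1bR membranes from CHO cells, [3H]-AVP displacement with compound at a single 10 μM concentration, 30 min at 30 °C in Tris-HCl pH 7.4/MgCl2/BSA buffer.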

Vasopressin V1a receptor [12] = target: T3, Vasopressin V1a receptor; test: Displacement of [3H]-AVP from human vasopressin V1a receptor expressed in CHO cells after 30 mins; assay type: cell-based
Target sequence in this assay (P37288 whole entry): as the sequence (P37288 whole entry) above

Vasopressin V2 receptor [13] = target: T1, Vasopressin V2 receptor; test: Binding affinity to SNAP-tagged vasopressin V2 receptor expressed in COS7 cells assessed as interaction with vasopressin V2/V1a receptor dimer after 1 hr by FRET assay; assay type: cell-based; details: COS-7; in short: as §2
Homo sapiens = species: Homo sapiens; test: Selectivity ratio of Ki for human oxytocin receptor to Ki for human vasopressin V2 receptor
Vasopressin V1a receptor [14] = target: T3, Vasopressin V1a receptor; test: Binding affinity to SNAP-tagged vasopressin V1a receptor expressed in COS7 cells assessed as interaction with vasopressin V2/V1a receptor dimer after 1 hr by FRET assay; assay type: cell-based; details: COS-7; in short: as §2
Target sequence in this assay (P37288 whole entry, looked up): as the sequence (P37288 whole entry) above

Vasopressin V1a receptor [15] = target: T3, Vasopressin V1a receptor; test: Binding affinity to SNAP-tagged vasopressin V1a receptor expressed in COS7 cells after 1 hr by FRET assay; assay type: cell-based; details: COS-7; in short: as §2
Target sequence in this assay (P37288 whole entry, looked up): as the sequence (P37288 whole entry) above

Row | inhibition (Vasopressin V2 receptor [1]) | Ki (Oxytocin receptor [2]) | Ki [3] | Activity (Vasopressin V2 receptor [4]) | Ki [5] | Ki (Vasopressin V1a receptor [6]) | Ki (Vasopressin V2 receptor [7]) | Activity (Vasopressin V2 receptor [8]) | Ki (Vasopressin V1b receptor) | Ki (Oxytocin receptor [9]) | Kb (Vasopressin V2 receptor [1]) | Kd (Vasopressin V2 receptor [10]) | inhibition [11] | Ki (Vasopressin V1a receptor [12]) | Activity (Vasopressin V2 receptor [13]) | Ratio Ki (Homo sapiens) | Activity (Vasopressin V1a receptor [14]) | Activity (Vasopressin V1a receptor [15]) | Structure (SMILES)
1 | Dose-dependent effect | 30 nM | 7.2 nM | inactive | 7.2 nM | 8.1 nM | 2.68 nM |  |  |  |  |  |  |  |  |  |  |  | Cc1ccccc1C(=O)Nc1ccc(C(=O)N2CCCCc3ccccc32)cc1
2 | Dose-dependent effect |  |  | inactive |  |  | 5.69 nM | Active | > 10000 nM | 184 nM | 0.1 nM | 1.38 nM | < 50% | 621 nM | Active | 32 |  |  | CCN1/C(=C/C=C/C=C/C2=[N+](CC)c3ccc(S(=O)(=O)[O-])cc3C2(C)C)C(C)(CCCC(=O)NCCn2cc(CNC(=O)CCC(=O)NC3CCCN(C(=O)c4ccc(NC(=O)c5ccccc5-c5ccccc5)cc4)c4ccccc43)nn2)c2cc(S(=O)(=O)O)ccc21 (configuration not stated)
3 | Dose-dependent effect | 63 nM | 7.6 nM | inactive | 7.5 nM | 14.1 nM |  |  |  |  |  |  |  |  |  |  |  |  | O=C(Nc1ccc(C(=O)N2CCCCc3ccccc32)cc1)c1ccccc1-c1ccccc1
4 |  |  |  |  |  |  |  |  |  |  |  |  |  |  |  |  | Active | Active | COc1ccc(C[C@@H](NC(=O)CCc2ccc(O)cc2)C(=O)N[C@@H](Cc2ccccc2)C(=O)N[C@@H](CCC(N)=O)C(=O)N[C@@H](CC(N)=O)C(=O)N[C@@H](CCCNC(=N)N)C(=O)N2CCC[C@H]2C(=O)N[C@@H](CCCCNC(=O)CCCCC2(C)C(/C=C/C=C/C=C3\N(CCCS(=O)(=O)O)c4ccc(S(=O)(=O)[O-])cc4C3(C)C)=[N+](CCCS(=O)(=O)O)c3ccc(S(=O)(=O)O)cc32)C(N)=O)cc1 (some centres not stated)
